From ChEMBL document CHEMBL3227923, “Conformational analysis of podophyllotoxin and its congeners. Structure--activity relationship in microtubule assembly” (J Med Chem, 1979)

Species on record: Gallus gallus
Assay: Inhibition of chicken brain microtubule polymerization after 30 mins
Method in brief: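 Chicken brain microtubule assembly in vitro at 37 °C and neutral pH over a 30-min incubation. ID50 is the drug concentration giving 50% inhibition of assembly, averaged from triplicate experiments (standard deviation <15%).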

With `COc1cc([C@@H]2c3cc4c(cc3[C@H](O)[C@H]3CSC[C@H]23)OCO4)cc(OC)c1OC` as the molecule, how does the ID50 read?
Its ID50 is 10 µM.

How did the ID50 turn out when `COc1cc([C@@H]2c3cc4c(cc3[C@H](O)[C@H]3COC(=O)[C@H]23)OCO4)cc(OC)c1OC` was run?
The ID50 was 0.6 µM.

How did the ID50 turn out when `COc1cc([C@@H]2c3cc4c(cc3[C@H](O)[C@H]3COC[C@H]23)OCO4)cc(OC)c1OC` was run?
Its ID50 is 1 µM.

For `COc1cc([C@@H]2c3cc4c(cc3[C@H](O)[C@H]3COC(=O)[C@@H]23)OCO4)cc(OC)c1OC`, which ID50 is on record?
Its ID50 is 30 µM.

With `COc1cc([C@@H]2c3cc4c(cc3C[C@H]3CSC[C@@H]32)OCO4)cc(OC)c1OC` as the molecule, how does the ID50 read?
The ID50 was 10 µM.

`COc1cc([C@@H]2c3cc4c(cc3C[C@H]3COC(=O)[C@@H]32)OCO4)cc(OC)c1OC` was tested. Which ID50 did it give?
The ID50 was 0.5 µM.

With `COc1cc([C@@H]2c3cc4c(cc3C[C@H]3COC[C@@H]32)OCO4)cc(OC)c1OC` as the molecule, how does the ID50 read?
The ID50 was 0.8 µM.

For `COc1cc([C@@H]2c3cc4c(cc3[C@@H](O)[C@H]3COC(=O)[C@H]23)OCO4)cc(OC)c1OC`, which ID50 is on record?
The ID50 was 5 µM.

Which ID50 does the source give for `COc1cc([C@@H]2c3cc4c(cc3C[C@H]3CCC[C@@H]32)OCO4)cc(OC)c1OC` here?
The ID50 was 5 µM.

With `COc1cc([C@@H]2c3cc4c(cc3[C@H](O)[C@H]3CS(=O)(=O)C[C@H]23)OCO4)cc(OC)c1OC` as the molecule, how does the ID50 read?
Its ID50 is over 100 µM.

`COc1cc([C@@H]2c3cc4c(cc3C[C@H]3CS(=O)(=O)C[C@@H]32)OCO4)cc(OC)c1OC` was tested. Which ID50 did it give?
Its ID50 is over 100 µM.
